# Results: ChEMBL document CHEMBL1125365, “Acyl-CoA:cholesterol O-acyl transferase (ACAT) inhibitors. 1. 2-(Alkylthio)-4,5-diphenyl-1H-imidazoles as potent inhibitors of ACAT” (J Med Chem, 1992)
# pIC50: −log10 of the molar value.
# Assays:
# Rattus norvegicus = experiment: Tested in vivo for anti-hypercholesterolaemic activity in male Sprague-Dawley rat.; assay type: functional
# Summary of the method: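 Compound was given at 0.03% w/w in the diet (about 30 mg/kg/day). Basal-diet rats (n = 4) gave a baseline that was subtracted. Plasma cholesterol was measured enzymatically, and the result was expressed as percent change versus undosed controls.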
# [1] = molecular target: T1, Sterol O-acyltransferase 1 (Rattus norvegicus) (UniProt O70536); experiment: In vitro acyl coenzyme A:cholesterol acyltransferase (ACAT) activity in rat liver microsome at a concentration of 10 micro g/mL; assay type: microsomes
# T1 sequence (whole entry): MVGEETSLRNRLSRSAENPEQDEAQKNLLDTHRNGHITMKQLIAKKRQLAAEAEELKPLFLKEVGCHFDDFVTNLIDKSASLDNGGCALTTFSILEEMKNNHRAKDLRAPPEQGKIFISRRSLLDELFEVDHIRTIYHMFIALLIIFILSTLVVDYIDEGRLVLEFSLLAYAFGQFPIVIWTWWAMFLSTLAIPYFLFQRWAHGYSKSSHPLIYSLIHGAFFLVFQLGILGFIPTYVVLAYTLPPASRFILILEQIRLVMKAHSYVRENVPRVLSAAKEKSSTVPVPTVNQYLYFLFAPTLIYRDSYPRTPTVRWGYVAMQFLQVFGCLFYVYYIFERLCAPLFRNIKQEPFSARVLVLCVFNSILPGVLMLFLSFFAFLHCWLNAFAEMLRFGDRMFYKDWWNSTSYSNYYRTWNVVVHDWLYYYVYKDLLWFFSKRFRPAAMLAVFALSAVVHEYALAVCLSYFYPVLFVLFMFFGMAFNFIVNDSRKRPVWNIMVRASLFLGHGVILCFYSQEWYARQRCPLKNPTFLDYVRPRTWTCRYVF
# Summary of the method: (§1)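 Enzyme source was hepatic microsomes from cholesterol-fed rats, 60 μg microsomal protein per reaction, with 90 μM radiolabeled oleoyl-CoA. Cholesterol ester formed was separated by TLC and quantified by scintillation counting. Compounds were tested at a single fixed concentration of 1 or 10 μg/mL, and results were given as percent inhibition of enzyme activity.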
# [2] = molecular target: T2, Sterol O-acyltransferase 1 (Rattus norvegicus, UniProt O70536); experiment: Inhibition of acyl coenzyme A:cholesterol acyltransferase (ACAT) activity in rat liver microsome; assay type: microsomes
# T2 sequence (O70536 whole entry): T1 sequence (whole entry)
# Summary of the method: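 The assay used rat hepatic microsomes from cholesterol-fed animals (60 μg protein) and 90 μM radiolabeled oleoyl-CoA. Cholesterol ester product was resolved by TLC and counted by scintillation. IC50 was the concentration inhibiting 50% of enzyme activity.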
# [3] = molecular target: T1, Sterol O-acyltransferase 1 (Rattus norvegicus); experiment: Tested in vitro for acyl coenzyme A:cholesterol acyltransferase (ACAT) activity in rat liver microsome at a concentration of 1 micro g/mL; assay type: microsomes; summary of the method: as §1
structure (smiles),measurement,setting,value
C[C@]1(O)CC(=O)OC(CSc2nc(-c3ccccc3)c(-c3ccccc3)[nH]2)C1 (stereo partly drawn),Change,Rattus norvegicus,-35%
same,inhibition,[1],98%
same,pIC50,[2],6.85
c1ccc(-c2nc(SCCC3OCCCO3)[nH]c2-c2ccccc2)cc1,inhibition,[3],80%
same,pIC50,[2],6.14
O=C1CC(O)CC(CSc2nc(-c3ccccc3)c(-c3ccccc3)[nH]2)O1 (stereo not drawn),inhibition,[3],89%
same,pIC50,[2],6.04
CC(O)(CC(=O)OC(C)(C)C)CC(O)CSc1nc2c3ccccc3c3ccccc3c2[nH]1 (stereo not drawn),inhibition,[3],41%
COc1ccc(-c2nc(SCC3C[C@](C)(O)CC(=O)O3)[nH]c2-c2ccc(OC)cc2)cc1 (stereo partly drawn),inhibition,[1],87%
same,pIC50,[2],6.38
O=C(O)CCC(O)CSc1nc(-c2ccccc2)c(-c2ccccc2)[nH]1 (stereo not drawn),inhibition,[1],76%
CCSc1nc(-c2ccccc2)c(-c2ccccc2)[nH]1,inhibition,[1],99%
same,pIC50,[2],6.11
CCOC(CSc1nc(-c2ccco2)c(-c2ccco2)[nH]1)OCC,inhibition,[3],34%
C[C@@]1(O)CC(=O)O[C@@H](CSc2nc(-c3ccc(C(F)(F)F)cc3)c(-c3ccc(C(F)(F)F)cc3)[nH]2)C1.C[C@]1(O)CC(=O)O[C@@H](CSc2nc(-c3ccc(C(F)(F)F)cc3)c(-c3ccc(C(F)(F)F)cc3)[nH]2)C1,inhibition,[1],95%
same,pIC50,[2],6.00
Clc1ccccc1-c1[nH]c(SCC2CCCCO2)nc1-c1ccccc1 (stereo not drawn),inhibition,[3],76%
O=C(O)CCCCCSc1nc(-c2ccccc2Cl)c(-c2ccccc2Cl)[nH]1,inhibition,[1],20%
COc1cccc(-c2nc(SCC3C[C@](C)(O)CC(=O)O3)[nH]c2-c2cccc(OC)c2)c1 (stereo partly drawn),inhibition,[1],97%
same,pIC50,[2],6.24
COc1ccccc1-c1nc(S)[nH]c1-c1ccccc1OC,inhibition,[3],0%
C[C@@]1(O)CC(=O)OC(CSc2nc(-c3cccc(Cl)c3)c(-c3cccc(Cl)c3)[nH]2)C1 (stereo partly drawn),inhibition,[3],93%
same,pIC50,[2],6.96
Clc1ccc(-c2[nH]c(SCC3CCCCO3)nc2-c2ccccc2)cc1 (stereo not drawn),inhibition,[3],87%
C[C@@]1(O)CC(=O)OC(CSc2nc(-c3ccc(Cl)cc3)c(-c3ccc(Cl)cc3)[nH]2)C1 (stereo partly drawn),Change,Rattus norvegicus,-11%
same,inhibition,[1],98%
same,pIC50,[2],6.74
Cc1ccc(-c2nc(SC[C@H]3C[C@@](C)(O)CC(=O)O3)[nH]c2-c2ccc(C)cc2)cc1.Cc1ccc(-c2nc(SC[C@H]3C[C@](C)(O)CC(=O)O3)[nH]c2-c2ccc(C)cc2)cc1,inhibition,[1],99%
same,pIC50,[2],6.77
CC1=CC(=O)OC(CSc2nc(-c3cccc(Cl)c3)c(-c3cccc(Cl)c3)[nH]2)C1 (stereo not drawn),inhibition,[1],98%
same,pIC50,[2],6.36
C[C@@]1(O)CC(=O)OC(CSc2nc(-c3ccc(F)cc3)c(-c3ccc(F)cc3)[nH]2)C1 (stereo partly drawn),inhibition,[1],97%
same,pIC50,[2],6.10
CO[C@H]1C[C@@](C)(O)C[C@H](CSc2nc(-c3ccccc3)c(-c3ccccc3)[nH]2)O1,inhibition,[3],89%
same,pIC50,[2],6.55
C[C@@]1(O)CC(=O)O[C@@H](CSc2nc(-c3ccccc3)c(-c3ccccc3)s2)C1.C[C@]1(O)CC(=O)O[C@@H](CSc2nc(-c3ccccc3)c(-c3ccccc3)s2)C1,inhibition,[1],4%
Sc1nc(-c2ccccc2Cl)c(-c2ccccc2Cl)[nH]1,inhibition,[1],27%
CC(C)(C)c1ccc(-c2nc(SC[C@H]3C[C@@](C)(O)CC(=O)O3)[nH]c2-c2ccc(C(C)(C)C)cc2)cc1.CC(C)(C)c1ccc(-c2nc(SC[C@H]3C[C@](C)(O)CC(=O)O3)[nH]c2-c2ccc(C(C)(C)C)cc2)cc1,inhibition,[3],32%
C[C@@]1(O)CC(O)O[C@@H](CSc2nc(-c3ccccc3)c(-c3ccccc3)[nH]2)C1 (stereo partly drawn),inhibition,[3],94%
same,pIC50,[2],6.80
COc1ccc(-c2nc(S)[nH]c2-c2ccc(OC)cc2)cc1,inhibition,[1],42%
C[C@]1(O)CC(=O)OC(CSc2nc(-c3ccccc3)n(-c3ccccc3)n2)C1 (stereo partly drawn),inhibition,[3],12%
O=C1CCCC(CSc2nc(-c3ccccc3)c(-c3ccccc3)[nH]2)N1 (stereo not drawn),inhibition,[3],86%
same,pIC50,[2],6.21
CO[C@H]1C[C@H](O)C[C@@H](CSc2nc(-c3ccccc3)c(-c3ccccc3)[nH]2)O1,inhibition,[3],92%
same,pIC50,[2],7.05
CCOC(=O)CC(C)(O)CC(O)CSc1nc(-c2ccccc2)c(-c2ccccc2)[nH]1 (stereo not drawn),inhibition,[3],91%
same,pIC50,[2],6.55
COc1ccc(-c2nc(SCC3C[C@@](C)(O)CC(=O)O3)[nH]c2-c2ccc(OC)cc2)cc1 (stereo partly drawn),inhibition,[1],96%
same,pIC50,[2],6.47
C[C@@]1(O)CC(=O)O[C@@H](CSc2nc(-c3ccccc3)c(-c3ccccc3)n2-c2ccccc2)C1.C[C@]1(O)CC(=O)O[C@@H](CSc2nc(-c3ccccc3)c(-c3ccccc3)n2-c2ccccc2)C1,inhibition,[1],32%
COC(CSc1nc(-c2ccccc2)c(-c2ccccc2)[nH]1)OC,inhibition,[1],99%
same,pIC50,[2],6.24
CO[C@@H]1C[C@@](C)(O)C[C@H](CSc2nc(-c3ccccc3)c(-c3ccccc3)[nH]2)O1,inhibition,[3],93%
same,pIC50,[2],7.09
O=C1CCC(CSc2nc(-c3ccccc3)c(-c3ccccc3)[nH]2)N1 (stereo not drawn),inhibition,[3],87%
same,pIC50,[2],6.44
CC1=CC(=O)OC(CSc2nc(-c3ccc(C)cc3)c(-c3ccc(C)cc3)[nH]2)C1 (stereo not drawn),inhibition,[1],97%
same,pIC50,[2],6.55
C[C@@]1(O)CC(=O)O[C@@H](CSc2nc(-c3ccccc3)c(-c3ccccc3)o2)C1.C[C@]1(O)CC(=O)O[C@@H](CSc2nc(-c3ccccc3)c(-c3ccccc3)o2)C1,inhibition,[1],13%
CC1=CC(=O)OC(CSc2nc(-c3ccccc3Cl)c(-c3ccccc3Cl)[nH]2)C1 (stereo not drawn),inhibition,[1],95%
same,pIC50,[2],5.77
C[C@@]1(O)CC(=O)OC(CSc2nc(-c3ccccc3Cl)c(-c3ccccc3Cl)[nH]2)C1 (stereo partly drawn),inhibition,[1],99%
same,pIC50,[2],6.85
COc1ccccc1-c1nc(SC[C@H]2C[C@@](C)(O)CC(=O)O2)[nH]c1-c1ccccc1OC.COc1ccccc1-c1nc(SC[C@H]2C[C@](C)(O)CC(=O)O2)[nH]c1-c1ccccc1OC,inhibition,[3],29%
CC1=CC(=O)OC(CSc2nc(-c3ccc(Cl)cc3)c(-c3ccc(Cl)cc3)[nH]2)C1 (stereo not drawn),inhibition,[3],77%
CO[C@H]1O[C@H](CSc2nc(-c3ccccc3)c(-c3ccccc3)[nH]2)[C@@H](O)[C@H](O)[C@@H]1O,inhibition,[3],52%
CC(O)(CC(=O)[O-])CC(O)CSc1nc(-c2ccccc2)c(-c2ccccc2)[nH]1.[Na+] (stereo not drawn),Change,Rattus norvegicus,-33%
same,inhibition,[1],66%
CC1=CC(=O)OC(CSc2nc(-c3ccc(F)cc3)c(-c3ccc(F)cc3)[nH]2)C1 (stereo not drawn),inhibition,[1],96%
same,pIC50,[2],6.21
C[C@@]1(O)CC(=O)OC(CSc2nc(-c3ccccc3)c[nH]2)C1 (stereo partly drawn),inhibition,[1],0%
c1ccc(CSc2nc(-c3ccccc3)c(-c3ccccc3)[nH]2)cc1,inhibition,[3],90%
same,pIC50,[2],6.54
CC(C)c1ccc(-c2nc(SC[C@H]3C[C@@](C)(O)CC(=O)O3)[nH]c2-c2ccc(C(C)C)cc2)cc1.CC(C)c1ccc(-c2nc(SC[C@H]3C[C@](C)(O)CC(=O)O3)[nH]c2-c2ccc(C(C)C)cc2)cc1,inhibition,[3],90%
same,pIC50,[2],6.64
O=C1CCC(CSc2nc(-c3ccccc3)c(-c3ccccc3)[nH]2)O1 (stereo not drawn),inhibition,[1],78%
Cn1c(SC[C@H]2C[C@@](C)(O)CC(=O)O2)nc(-c2ccccc2)c1-c1ccccc1.Cn1c(SC[C@H]2C[C@](C)(O)CC(=O)O2)nc(-c2ccccc2)c1-c1ccccc1,inhibition,[1],90%
same,pIC50,[2],5.59
Clc1cccc(-c2[nH]c(SCC3CCCCO3)nc2-c2ccccc2)c1 (stereo not drawn),inhibition,[3],90%
same,pIC50,[2],6.25
C[C@@]1(O)CC(=O)O[C@@H](CS(=O)(=O)c2nc(-c3ccccc3)c(-c3ccccc3)[nH]2)C1,inhibition,[1],23%
CCOC(CSc1nc(-c2ccccn2)c(-c2ccccn2)[nH]1)OCC,inhibition,[1],15%
